Source: ChEMBL document CHEMBL3593206, “SAR Studies of Exosite-Binding Substrate-Selective Inhibitors of A Disintegrin And Metalloprotease 17 (ADAM17) and Application as Selective in Vitro Probes” (J Med Chem, 2015)
pIC50: −log10 of the molar value.

Tests used:
[1] = target: T1, Disintegrin and metalloproteinase domain-containing protein 10 (Homo sapiens, UniProt O14672); assay: Inhibition of ADAM10 (unknown origin) preincubated for 30 mins followed by substrate addition measured every 30 mins for 2 hrs by fluorescence assay
T1 sequence (O14672 whole entry): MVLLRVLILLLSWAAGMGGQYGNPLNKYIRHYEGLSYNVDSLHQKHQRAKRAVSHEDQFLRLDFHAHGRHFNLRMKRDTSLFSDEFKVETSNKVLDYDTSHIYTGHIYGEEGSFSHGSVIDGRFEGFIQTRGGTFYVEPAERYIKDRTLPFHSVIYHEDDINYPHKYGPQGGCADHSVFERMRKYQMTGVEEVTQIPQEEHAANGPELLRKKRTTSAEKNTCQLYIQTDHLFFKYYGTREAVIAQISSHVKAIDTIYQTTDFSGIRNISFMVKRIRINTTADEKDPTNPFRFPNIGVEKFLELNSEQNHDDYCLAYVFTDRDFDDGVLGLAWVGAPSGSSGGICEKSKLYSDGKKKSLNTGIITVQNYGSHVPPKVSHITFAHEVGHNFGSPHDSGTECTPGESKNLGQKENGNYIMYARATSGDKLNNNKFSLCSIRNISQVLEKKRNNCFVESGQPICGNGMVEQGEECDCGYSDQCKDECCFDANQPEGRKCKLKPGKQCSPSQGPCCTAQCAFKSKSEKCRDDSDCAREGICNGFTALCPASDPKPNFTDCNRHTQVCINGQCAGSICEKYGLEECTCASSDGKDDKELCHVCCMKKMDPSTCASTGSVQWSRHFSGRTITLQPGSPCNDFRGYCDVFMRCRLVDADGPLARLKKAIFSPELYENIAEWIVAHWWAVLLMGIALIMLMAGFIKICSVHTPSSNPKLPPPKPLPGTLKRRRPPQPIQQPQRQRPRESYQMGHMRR
Method in brief: (§1)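 Enzyme at 30 nM (3× solution) in 10 mM Hepes, 0.001% Brij-35, pH 7.5. Inhibitor series of 10 points, 1:3, from 300 μM, preincubated 30 min at RT. Glycosylated substrate added from a 30 μM 3× solution. Fluorescence (ex 360/em 460 nm) read every 30 min for 2 h. Inhibition taken from hydrolysis rates against substrate-only and substrate-plus-enzyme wells.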

[2] = target: T2, Disintegrin and metalloproteinase domain-containing protein 17 (Homo sapiens, UniProt P78536); assay: Inhibition of ADAM17 (unknown origin) preincubated for 30 mins followed by substrate addition measured every 30 mins for 2 hrs by fluorescence assay; method in brief: as §1
T2 sequence (P78536 whole entry, the tested form may be a part): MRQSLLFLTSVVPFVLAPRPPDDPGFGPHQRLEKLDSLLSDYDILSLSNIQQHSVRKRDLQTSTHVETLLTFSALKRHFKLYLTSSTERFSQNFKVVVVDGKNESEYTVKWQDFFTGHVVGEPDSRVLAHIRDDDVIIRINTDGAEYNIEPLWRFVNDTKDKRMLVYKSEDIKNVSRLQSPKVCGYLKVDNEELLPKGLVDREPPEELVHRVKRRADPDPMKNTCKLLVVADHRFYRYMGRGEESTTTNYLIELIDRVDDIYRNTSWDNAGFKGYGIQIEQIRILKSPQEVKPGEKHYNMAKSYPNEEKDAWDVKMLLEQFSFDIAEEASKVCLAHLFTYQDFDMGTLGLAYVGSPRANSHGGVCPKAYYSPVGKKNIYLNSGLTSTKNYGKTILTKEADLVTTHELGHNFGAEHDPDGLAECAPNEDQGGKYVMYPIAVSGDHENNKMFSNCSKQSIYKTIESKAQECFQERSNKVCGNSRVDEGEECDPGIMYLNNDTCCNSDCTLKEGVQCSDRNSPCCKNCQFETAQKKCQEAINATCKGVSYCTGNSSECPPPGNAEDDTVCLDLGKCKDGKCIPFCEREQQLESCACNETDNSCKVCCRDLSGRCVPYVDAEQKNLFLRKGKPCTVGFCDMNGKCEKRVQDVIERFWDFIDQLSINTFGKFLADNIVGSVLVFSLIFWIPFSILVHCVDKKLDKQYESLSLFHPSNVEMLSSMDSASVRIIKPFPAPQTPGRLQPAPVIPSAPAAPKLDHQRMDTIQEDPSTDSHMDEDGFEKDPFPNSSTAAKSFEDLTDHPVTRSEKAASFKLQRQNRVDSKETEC

[3] = target: Matrix metalloproteinase-9 (Homo sapiens, UniProt P14780); assay: Inhibition of MMP9 (unknown origin) using Mca-KLPGL-Dnp-AR as substrate at 100 uM preincubated for 30 mins followed by substrate addition measured after 1 hr by fluorescence assay relative to control
Chain of Matrix metalloproteinase-9 (P14780 whole entry): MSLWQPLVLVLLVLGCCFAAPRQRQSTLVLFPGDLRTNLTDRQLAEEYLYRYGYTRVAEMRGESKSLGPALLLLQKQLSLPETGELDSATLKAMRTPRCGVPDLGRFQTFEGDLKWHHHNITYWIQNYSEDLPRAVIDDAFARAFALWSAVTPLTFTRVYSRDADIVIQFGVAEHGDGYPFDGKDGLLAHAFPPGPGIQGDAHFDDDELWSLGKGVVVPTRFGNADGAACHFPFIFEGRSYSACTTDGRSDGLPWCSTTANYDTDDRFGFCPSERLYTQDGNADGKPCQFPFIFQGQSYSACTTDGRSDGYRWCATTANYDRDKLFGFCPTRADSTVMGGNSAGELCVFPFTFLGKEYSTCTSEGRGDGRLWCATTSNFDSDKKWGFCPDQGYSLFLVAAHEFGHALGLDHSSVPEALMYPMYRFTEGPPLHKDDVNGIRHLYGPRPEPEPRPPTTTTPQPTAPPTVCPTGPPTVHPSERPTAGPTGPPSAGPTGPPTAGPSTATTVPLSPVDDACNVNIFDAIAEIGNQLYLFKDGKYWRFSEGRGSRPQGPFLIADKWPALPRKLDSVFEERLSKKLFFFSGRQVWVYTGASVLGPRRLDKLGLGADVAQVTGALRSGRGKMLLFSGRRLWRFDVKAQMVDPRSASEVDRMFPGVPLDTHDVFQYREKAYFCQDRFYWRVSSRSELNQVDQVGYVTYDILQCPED
Method in brief: (§2)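 Inhibitor as 10-point 1:3 dilutions from 300 μM, 30 min at RT. Substrate added from a 30 μM 3× solution. Single fluorescence read (ex 324/em 393 nm) after 1 h at RT.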

[4] = target: Matrix metalloproteinase-14 (Homo sapiens, UniProt P50281); assay: Inhibition of MMP14 (unknown origin) using Mca-KLPGL-Dnp-AR as substrate at 100 uM preincubated for 30 mins followed by substrate addition measured after 1 hr by fluorescence assay relative to control
[5] = target: T2, Disintegrin and metalloproteinase domain-containing protein 17; assay: Inhibition of ADAM17 (unknown origin) at 100 uM preincubated for 30 mins followed by substrate addition measured every 30 mins for 2 hrs by fluorescence assay relative to control; method in brief: as §1
[6] = target: T3, Disintegrin and metalloproteinase domain-containing protein 10 (Homo sapiens) (UniProt O14672); assay: Inhibition of ADAM10 in human A549 cells assessed as inhibition of betacellulin shedding at 40 uM after 1 hr by ELISA; type: cell-based
T3 sequence (whole entry): T1 sequence (O14672 whole entry)
Method in brief: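 A549 cells were tested for betacellulin shedding at 40 μM, with Marimastat at 10 μM as control.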

[7] = target: T3, Disintegrin and metalloproteinase domain-containing protein 10 (Homo sapiens); assay: Inhibition of ADAM10 (unknown origin) at 100 uM preincubated for 30 mins followed by substrate addition measured every 30 mins for 2 hrs by fluorescence assay relative to control; method in brief: as §1
[8] = target: T2, Disintegrin and metalloproteinase domain-containing protein 17; assay: Inhibition of ADAM17 in human A549 cells assessed as effect on PMA-stimulated TGFalpha shedding up to 100 uM preincubated for 1 hr followed by PMA stimulation measured after 1 hr by ELISA; type: cell-based
Method in brief: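 TGFα shedding from PMA-treated A549 cells tested up to 100 μM. Marimastat at 10 μM served as control, with a non-PMA-treated control included; soluble TGFα measured in the supernatant.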

[9] = target: T2, Disintegrin and metalloproteinase domain-containing protein 17; assay: Inhibition of ADAM17 in human THP1 cells assessed as inhibition of LPS-stimulated TNFalpha cleavage at 25 uM after 1 hr by AlphaScreen assay relative to control; type: cell-based; settings: THP-1
Method in brief: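 THP-1 cells grown in RPMI 1640 with 10% FBS and 0.05 mM 2-mercaptoethanol; 3000 cells per well. Compound given in 3% DMSO for 1 h, then LPS added (1 μg/mL final) and cells incubated overnight at 37 °C. TNFα detected by AlphaScreen using anti-TNFα acceptor beads and streptavidin donor beads, each step 1 h in the dark at RT.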

Neutrophil collagenase = Neutrophil collagenase (Homo sapiens, UniProt P22894); assay: Inhibition of MMP8 (unknown origin) using Mca-KLPGL-Dnp-AR as substrate at 100 uM preincubated for 30 mins followed by substrate addition measured after 1 hr by fluorescence assay relative to control; method in brief: as §2
Chain of Neutrophil collagenase (P22894 101-467 limits assumed): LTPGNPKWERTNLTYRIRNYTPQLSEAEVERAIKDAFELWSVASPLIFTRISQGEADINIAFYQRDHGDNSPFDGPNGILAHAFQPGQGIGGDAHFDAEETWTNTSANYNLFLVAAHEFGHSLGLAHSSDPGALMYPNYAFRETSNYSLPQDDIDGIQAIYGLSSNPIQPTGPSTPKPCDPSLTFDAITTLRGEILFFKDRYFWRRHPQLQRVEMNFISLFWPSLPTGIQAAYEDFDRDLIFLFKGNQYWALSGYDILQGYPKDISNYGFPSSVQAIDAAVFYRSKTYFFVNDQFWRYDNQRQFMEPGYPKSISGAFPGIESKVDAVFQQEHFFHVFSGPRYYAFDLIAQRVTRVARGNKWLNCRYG

[10] = target: 72 kDa type IV collagenase (Homo sapiens, UniProt P08253); assay: Inhibition of MMP2 (unknown origin) using Mca-KLPGL-Dnp-AR as substrate at 100 uM preincubated for 30 mins followed by substrate addition measured after 1 hr by fluorescence assay relative to control; method in brief: as §2
Chain of 72 kDa type IV collagenase (P08253 110-660 limits assumed): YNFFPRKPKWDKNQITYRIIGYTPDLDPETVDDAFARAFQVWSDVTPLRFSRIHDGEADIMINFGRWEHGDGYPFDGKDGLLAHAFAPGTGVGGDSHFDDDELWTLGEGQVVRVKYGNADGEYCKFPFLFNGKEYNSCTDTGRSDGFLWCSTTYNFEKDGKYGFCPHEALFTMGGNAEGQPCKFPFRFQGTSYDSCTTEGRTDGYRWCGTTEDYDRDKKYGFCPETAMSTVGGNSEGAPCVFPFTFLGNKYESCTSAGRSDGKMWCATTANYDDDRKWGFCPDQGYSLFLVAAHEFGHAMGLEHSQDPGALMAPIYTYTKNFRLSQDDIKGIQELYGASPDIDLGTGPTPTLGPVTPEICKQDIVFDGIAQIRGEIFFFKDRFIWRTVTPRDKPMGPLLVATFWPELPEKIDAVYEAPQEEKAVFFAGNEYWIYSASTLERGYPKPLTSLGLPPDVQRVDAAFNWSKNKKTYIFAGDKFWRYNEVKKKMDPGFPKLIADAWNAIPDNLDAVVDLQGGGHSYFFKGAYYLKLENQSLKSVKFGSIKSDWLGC

[11] = target: T2, Disintegrin and metalloproteinase domain-containing protein 17; assay: Inhibition of ADAM17 in human A549 cells assessed as inhibition of PMA-stimulated heregulin shedding at 40 uM incubated for 1 hr followed by PMA stimulation measured after 1 hr; type: cell-based
Method in brief: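 Heregulin shedding in A549 cells, with all compounds tested at 40 μM.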

| Compound | pIC50 [1] | pIC50 [2] | other results |
| --- | --- | --- | --- |
| CCC[C@H]1CNC(=O)C(=O)N1C[C@@H]1CCCN1C[C@H](Cc1ccc(O)cc1)N1C[C@H](Cc2ccc3ccccc3c2)N(CCC23CC4CC(CC(C4)C2)C3)C(=O)C1=O | < 4.00 | 5.00 | – |
| O=C1NC[C@@H](Cc2ccc3ccccc3c2)N(C[C@@H]2CCCN2C[C@H](Cc2ccc(O)cc2)N2C[C@@H](Cc3ccc4ccccc4c3)N(CCC34CC5CC(CC(C5)C3)C4)C(=O)C2=O)C1=O | < 4.00 | 5.24 | – |
| CCC[C@H]1CNC(=O)C(=O)N1C[C@@H]1CCCN1C[C@H](Cc1ccc(O)cc1)N1C[C@H](Cc2ccc(O)cc2)N(CC23CC4CC(CC(C4)C2)C3)C(=O)C1=O | < 4.00 | 5.00 | – |
| O=C1NCC(Cc2ccccc2)N(C[C@@H]2CCCN2C[C@@H](CC2CCCCC2)N2C[C@H](Cc3ccccc3)N(CCc3ccccc3)C(=O)C2=O)C1=O (single isomer, unassigned) | – | – | inhibition [3]: 0%; inhibition [4]: 0%; inhibition [5]: 100%; inhibition [6]: 0%; inhibition [7]: 0%; inhibition [8]: 0%; inhibition [9]: 0%; inhibition (Neutrophil collagenase): 0%; inhibition [10]: 0%; inhibition [11]: 34% |
| CCC[C@H]1CNC(=O)C(=O)N1C[C@@H]1CCCN1C[C@H](Cc1ccc(O)cc1)N1C[C@H](Cc2ccc(O)cc2)N(CC2CCC(C(C)(C)C)CC2)C(=O)C1=O (some centres undefined) | < 4.00 | 5.00 | – |
| O=C1NC[C@@H](Cc2ccc3ccccc3c2)N(C[C@@H]2CCCN2C[C@H](Cc2ccc(O)cc2)N2C[C@@H](Cc3ccc(O)cc3)N(CCC34CC5CC(CC(C5)C3)C4)C(=O)C2=O)C1=O | < 4.00 | 4.82 | – |

Second part, led by results:

| pIC50 [1] | pIC50 [2] | Compound | other results |
| --- | --- | --- | --- |
| < 4.00 | 4.46 | CCC[C@H]1CNC(=O)C(=O)N1C[C@@H]1CCCN1C[C@H](Cc1ccc(O)cc1)N1C[C@H](Cc2ccc(O)cc2)N(CC2CCCC2)C(=O)C1=O | – |
| < 4.00 | 4.82 | CCC[C@H]1CNC(=O)C(=O)N1C[C@@H]1CCCN1C[C@H](Cc1ccc(O)cc1)N1C[C@H](Cc2ccc(O)cc2)N(CC(CC)c2ccccc2)C(=O)C1=O (some centres undefined) | – |
